IC50 data for 36 molecules are collected here from ChEMBL document CHEMBL1125690, “Quinazoline antifolate thymidylate synthase inhibitors: heterocyclic benzoyl ring modifications” (J Med Chem, 1991).

In test [1] the test system is L1210. The test is described as follows: In vitro inhibition of L1210 cell growth in culture. Particulars: Mus musculus. Type of test: functional, cell-based. In short, it runs like this:
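L1210 mouse leukaemia cells grown in culture. The value reported is the IC50 for inhibition of cell growth.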

The target in test [2] is Thymidylate synthase (Mus musculus, UniProt P07607). Description: In vitro inhibition of partially purified L1210 thymidylate synthase (TS).
Thymidylate synthase, sequence (P07607 whole entry): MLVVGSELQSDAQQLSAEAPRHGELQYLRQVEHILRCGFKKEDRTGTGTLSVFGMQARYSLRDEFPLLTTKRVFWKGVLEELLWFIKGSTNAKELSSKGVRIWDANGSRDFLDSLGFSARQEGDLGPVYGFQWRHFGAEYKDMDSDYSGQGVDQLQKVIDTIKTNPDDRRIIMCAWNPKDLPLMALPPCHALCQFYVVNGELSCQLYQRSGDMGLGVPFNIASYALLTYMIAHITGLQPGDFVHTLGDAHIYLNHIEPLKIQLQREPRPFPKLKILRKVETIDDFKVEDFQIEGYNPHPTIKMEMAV

In the case of `Cc1nc2ccc(CN(C)c3ccc(C(=O)N[C@@H](CCC(=O)O)C(=O)O)cn3)cc2c(=O)[nH]1`, the IC50 in test [1] is 1600 nM; in test [2] it was 4250 nM.

For `CCCN(Cc1ccc2nc(C)nc(O)c2c1)c1ccc(C(=O)N[C@H](CCC(=O)O)C(=O)O)s1`, the IC50 in test [1] came out at 400 nM; in test [2], 1850 nM.

Regarding `CN(Cc1ccc2nc(CF)nc(O)c2c1)c1ccc(C(=O)N[C@H](CCC(=O)O)C(=O)O)s1`, the IC50 in test [1] came out at 16 nM; in test [2], 1360 nM.

In the case of `Cc1nc(O)c2cc(CN(CCF)c3cnc(C(=O)N[C@H](CCC(=O)O)C(=O)O)s3)ccc2n1`, the IC50 in test [1] is 20 nM; in test [2] it was 190 nM. The molecule `Cc1nc(O)c2cc(CN(C)c3ccc(C(=O)N[C@H](CCC(=O)O)C(=O)O)s3)ccc2n1` displayed an IC50 in test [1] of 7 nM. As for `C#CCN(Cc1ccc2nc(C)[nH]c(=O)c2c1)c1ccc(C(=O)N[C@@H](CCC(=O)O)C(=O)O)nc1`, the IC50 in test [1] was found to be 60 nM; in test [2], 40 nM. As to `Cc1nc2ccc(CN(C)c3ccc(C(=O)N[C@@H](CCC(=O)O)C(=O)O)nc3)cc2c(=O)[nH]1`, the IC50 was 160 nM in test [1] and 350 nM in test [2]. As to `Cc1nc2ccc(CN(C)c3cnc(C(=O)N[C@@H](CCC(=O)O)C(=O)O)nc3)cc2c(=O)[nH]1`, the IC50 in test [1] turned out to be 1400 nM; in test [2], 2340 nM. For the molecule `Cc1nc2ccc(CN(C)c3ccc(C(=O)N[C@@H](CCC(=O)O)C(=O)O)cc3)cc2c(=O)[nH]1`, in test [2], the IC50 is 250 nM. On to `CN(Cc1ccc2nc(CO)nc(O)c2c1)c1cnc(C(=O)N[C@H](CCC(=O)O)C(=O)O)s1`, for which the IC50 is 300 nM in test [1] and 490 nM in test [2]. In the case of `Cc1nc(O)c2cc(CN(CCCO)c3cnc(C(=O)N[C@H](CCC(=O)O)C(=O)O)s3)ccc2n1`, the concentration for half-maximal inhibition (IC50) in test [1] is 60 nM; in test [2] it was 1740 nM.

For `Cc1nc(O)c2cc(CN(CCO)c3ccc(C(=O)N[C@H](CCC(=O)O)C(=O)O)s3)ccc2n1`, the values for the IC50 in test [1] and in test [2] were 100 nM and 1200 nM, respectively. As to `Cc1nc(O)c2cc(CN(CCCO)c3ccc(C(=O)N[C@H](CCC(=O)O)C(=O)O)s3)ccc2n1`, the values for the IC50 in test [1] and in test [2] were 3000 nM and 3360 nM, respectively. On the same counts, the results for `Cc1nc(O)c2cc(CNc3ccc(C(=O)N[C@H](CCC(=O)O)C(=O)O)s3)ccc2n1` are 3000 nM and 24800 nM. On the same counts, the results for `CCN(Cc1ccc2nc(C)nc(O)c2c1)c1ccc(C(=O)N[C@H](CCC(=O)O)C(=O)O)s1` are 16 nM and 580 nM.

For the molecule `C=CCN(Cc1ccc2nc(C)nc(O)c2c1)c1ccc(C(=O)N[C@H](CCC(=O)O)C(=O)O)s1`, the IC50 is 58 nM in test [1] and 1680 nM in test [2]. On the same counts, the results for `CCN(Cc1ccc2nc(C)nc(O)c2c1)c1ncc(C(=O)N[C@H](CCC(=O)O)C(=O)O)s1` are 900 nM and 760 nM.

As for `Cc1nc(O)c2cc(CN(CCO)c3cnc(C(=O)N[C@H](CCC(=O)O)C(=O)O)s3)ccc2n1`, the results for the IC50 in test [1] and in test [2] were 20 nM and 420 nM, respectively. With `CN(Cc1ccc2nc(CO)nc(O)c2c1)c1ccc(C(=O)N[C@H](CCC(=O)O)C(=O)O)s1`, the IC50 in test [1] stood at 780 nM; in test [2], 1360 nM. Turning to `C=CCN(Cc1ccc2nc(C)[nH]c(=O)c2c1)c1ccc(C(=O)N[C@@H](CCC(=O)O)C(=O)O)nc1`, the IC50 in test [1] came out at 130 nM; in test [2], 760 nM. On the same counts, the results for `Cc1nc2ccc(CN(CCF)c3ccc(C(=O)N[C@@H](CCC(=O)O)C(=O)O)nc3)cc2c(=O)[nH]1` are 140 nM and 160 nM. Regarding `C#CCN(Cc1ccc2nc(C)nc(O)c2c1)c1ccc(C(=O)N[C@H](CCC(=O)O)C(=O)O)s1`, the IC50 in test [1] came out at 60 nM; in test [2] it was 440 nM. Consider `C=CCN(Cc1ccc2nc(C)nc(O)c2c1)c1cnc(C(=O)N[C@H](CCC(=O)O)C(=O)O)s1`, for which the values for the IC50 in test [1] and in test [2] were 13 nM and 1070 nM, respectively. `Cc1nc(O)c2cc(CN(CCF)c3ccc(C(=O)N[C@H](CCC(=O)O)C(=O)O)s3)ccc2n1`: the IC50 is 100 nM in test [1] and 550 nM in test [2]. Take `CCN(Cc1ccc2nc(CF)nc(O)c2c1)c1ccc(C(=O)N[C@H](CCC(=O)O)C(=O)O)s1`: the IC50 turned out to be 110 nM in test [1] and 930 nM in test [2].

Regarding `CCN(Cc1ccc2nc(C)nc(O)c2c1)c1cnc(C(=O)N[C@H](CCC(=O)O)C(=O)O)s1`, the results for the IC50 in test [1] and in test [2] were 8 nM and 230 nM, respectively. On the same counts, the results for `Cc1nc(O)c2cc(CNc3cnc(C(=O)N[C@H](CCC(=O)O)C(=O)O)s3)ccc2n1` are 280 nM and 7120 nM. On to `C#CCN(Cc1ccc2nc(C)nc(O)c2c1)c1cnc(C(=O)N[C@H](CCC(=O)O)C(=O)O)s1`, for which the IC50 in test [1] was 8 nM; in test [2], 230 nM.

For `CCN(Cc1ccc2nc(C)[nH]c(=O)c2c1)c1ccc(C(=O)N[C@@H](CCC(=O)O)C(=O)O)nc1`, the values for the IC50 in test [1] and in test [2] were 640 nM and 150 nM, respectively.

Regarding `CCN(Cc1ccc2nc(C)nc(O)c2c1)c1nnc(C(=O)N[C@H](CCC(=O)O)C(=O)O)s1`, the IC50 is 2400 nM in test [1] and 940 nM in test [2]. On the same counts, the results for `CCN(Cc1ccc2nc(CO)nc(O)c2c1)c1ccc(C(=O)N[C@H](CCC(=O)O)C(=O)O)s1` are 2700 nM and 1030 nM.

Molecule `CCN(Cc1ccc2nc(C)[nH]c(=O)c2c1)c1ccc(C(=O)N[C@@H](CCC(=O)O)C(=O)O)cc1` returned an IC50 in test [2] of 260 nM. Take `Cc1nc(O)c2cc(CN(CC#N)c3ccc(C(=O)N[C@H](CCC(=O)O)C(=O)O)s3)ccc2n1`: the IC50 is 200 nM in test [1] and 3080 nM in test [2]. With `CCN(Cc1ccc2nc(CF)nc(O)c2c1)c1cnc(C(=O)N[C@H](CCC(=O)O)C(=O)O)s1`, the IC50 worked out at 100 nM in test [1] and 220 nM in test [2]. For `Cc1nc(O)c2cc(CN(C)c3cnc(C(=O)N[C@H](CCC(=O)O)C(=O)O)s3)ccc2n1`, the IC50 in test [1] turned out to be 6 nM; in test [2], 420 nM. For the molecule `O=C(O)CC[C@@H](NC(=O)c1ccc(N(CCF)Cc2ccc3nc(CF)nc(O)c3c2)s1)C(=O)O`, the values for the IC50 in test [1] and in test [2] were 670 nM and 1070 nM, respectively.

The IC50 is the concentration needed to halve the response being measured.
